Data as given in paper PMC6889097 (Virologica Sinica, 2019).
Like-named read-outs stand apart in the source and are kept apart here. Marks after values point to notes of the source that are not given here.

Legend:
Cell viability = assay type: cell-based, human; details: human; for CC50 at 48 h: uninfected U937 cells; for CC50: U937 cells
Summary of the method: (§1)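 Uninfected U937 cells, 40,000/well (1 × 10^6 cells/mL) in RPMI 1640 + 10% FBS, were incubated with serially diluted test compound in 384-well plates for 48 h at 37 ℃/5% CO2. After the plates were spun at 500 ×g for 3 min, supernatant was replaced with medium containing 20% MTS reagent for 1 h at 37 ℃. OD490 was read against reference OD630, and CC50 was derived.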

CCL2 = assay: cells; assay type: cell-based, human; details: for IC50: Homo sapiens
[1] = system: A/PuertoRico/8/1934 (H1N1) influenza virus; assay: microbe, parasite or virus in culture; assay type: cell-based, influenza virus A/PuertoRico/8/1934 (H1N1)
[2] = system: lethal influenza virus infection; details: mouse, cited from earlier work
CXCL10 = assay: cells; assay type: cell-based, human; details: for IC50: Homo sapiens, U-937, read-out: IC50 CXCL10
U937 cells = assay: Cell viability; assay type: cell-based, human; details: 50% cytotoxic concentration, MTS assay, U937 cells; validation panel (Table 2)
Summary of the method: as §1

[3] = Influenza A virus, H1N1, U-937, read-out: IC50 NA

Row | SMILES | CC50 at 48 h (Cell viability) | IC50 CCL2 (CCL2) | IC50 NA [1] | reported effect on survival rate of influenza-infected mice ([2]; in vivo) | In vivo: the protective effect of mice from lethal influenza infection [2] | CC50 (Cell viability) | IC50 CXCL10 (CXCL10) | other results
1 | Cc1nc(Nc2ncc(C(=O)Nc3c(C)cccc3Cl)s2)cc(N2CCN(CCO)CC2)n1 [Dasatinib] | > 90 µM | – | – | – | – | – | – | –
2 | O=C(O)C[C@H](O)C[C@H](O)/C=C/c1c(C2CC2)nc2ccccc2c1-c1ccc(F)cc1 [Pitavastatin] | > 90 µM | – | – | – | – | – | – | –
3 | Cc1ccc(-c2ncc(Cl)cc2-c2ccc(S(C)(=O)=O)cc2)cn1 [Etoricoxib, etoricoxib] | – | – (key: –: lower than 50% inhibition or not effective) | – (key: –: lower than 50% inhibition or not effective) | no improvement on the survival rate | ±^j | > 50 µM | – (key: –: lower than 50% inhibition or not effective) | effect on the production of CCL2 in U937 cell model (result in words) (CCL2): no inhibitory effect; effect on the production of CXCL10 in U937 cell model (result in words) (CXCL10): no inhibitory effect
4 | CC(C)Cc1ccc(C(C)C(=O)O)cc1 (stereo not shown) [Ibuprofen, ibuprofen] | – | – (key: –: lower than 50% inhibition or not effective) | – (key: –: lower than 50% inhibition or not effective) | – | – | > 50 µM | – (key: –: lower than 50% inhibition or not effective) | effect on the production of CCL2 in U937 cell model (result in words) (CCL2): no inhibitory effect; effect on the production of CXCL10 in U937 cell model (result in words) (CXCL10): no inhibitory effect
5 | CC(C)Oc1ccc(-c2nc(-c3cccc4c3CC[C@@H]4NCCO)no2)cc1C#N [Ozanimod, ozanimod] | – | – | – (key: –: lower than 50% inhibition or not effective) | improve the survival rate and pathology | + | 26 µM | – | IC50 (CCL2; U-937, read-out: IC50 CCL2): 7.7 µM; IC50 (CXCL10): 10.7 µM
6 | CCC(C)(C)C(=O)O[C@H]1C[C@@H](C)C=C2C=C[C@H](C)[C@H](CC[C@@H]3C[C@@H](O)CC(=O)O3)[C@H]21 [Simvastatin] | 66.8 µM | – | – | – | – | – | – | –
7 | NC(=O)c1ncn([C@@H]2O[C@H](CO)[C@@H](O)[C@H]2O)n1 [Ribavirin] | – | – (key: –: lower than 50% inhibition or not effective) | – | – | – | > 160 µM | – (key: –: lower than 50% inhibition or not effective) | antiviral effect in the U937 cell model (result in words) [1]: antiviral effects; IC50 [1, 3]: 26.2 µM
8 | CCOC(=O)N[C@@H]1CC[C@@H]2[C@@H](C1)C[C@H]1C(=O)O[C@H](C)[C@H]1[C@H]2/C=C/c1ccc(-c2cccc(F)c2)cn1 [Vorapaxar, vorapaxar] | – | – | – (key: –: lower than 50% inhibition or not effective) | improve the survival rate and pathology | + | > 80 µM | – | IC50 (CCL2; U-937, read-out: IC50 CCL2): 5.2 µM; IC50 (CXCL10): 13.3 µM
9 | CC(C)n1c(/C=C/C(O)CC(O)CC(=O)O)c(-c2ccc(F)cc2)c2ccccc21 (stereo not shown) [Fluvastatin] | > 90 µM | – | – | – | – | – | – | –
10 | CN(CCOc1ccc(CC2SC(=O)NC2=O)cc1)c1ccccn1 (stereo not shown) [Rosiglitazone, rosiglitazone] | – | – (key: –: lower than 50% inhibition or not effective) | – (key: –: lower than 50% inhibition or not effective) | improve the survival rate and pathology | + | > 100 µM | – (key: –: lower than 50% inhibition or not effective) | –
11 | CNCCCC1c2ccccc2C=Cc2ccccc21 [Protriptyline] | > 90 µM | – | – | – | – | – | – | –
12 | CC[C@@H]1/C=C(\C)C[C@H](C)C[C@H](OC)[C@H]2O[C@@](O)(C(=O)C(=O)N3CCCC[C@H]3C(=O)O[C@H](/C(C)=C/[C@@H]3CC[C@@H](O)[C@H](OC)C3)[C@H](C)[C@@H](O)CC1=O)[C@H](C)C[C@@H]2OC [Ascomycin, ascomycin] | – | – | – | – | + | 62 µM | – | IC50 (CCL2; U-937, read-out: IC50 CCL2): 8.1 µM; antiviral effect in the U937 cell model (result in words) [1]: antiviral effects; IC50 [1, 3]: 21.3 µM; IC50 (CXCL10): 9.9 µM
13 | C[C@H]1COc2c(N3CCN(C)CC3)c(F)cc3c(=O)c(C(=O)O)cn1c23 [Levofloxacin] | > 90 µM | – | – | – | – | – | – | IC50 (CCL2; U-937, 48 h, read-out: IC50 CCL2): ≤ 10 µM; reported survival rate in mice infected with the H1N1 PR8 virus ([2]; in vivo): increased the survival rate
14 | CCOC(=O)C1=C[C@@H](OC(CC)CC)[C@H](NC(C)=O)[C@@H](N)C1 [Oseltamivir] | – | – (key: –: lower than 50% inhibition or not effective) | – | – | + | – | – (key: –: lower than 50% inhibition or not effective) | antiviral effect in the U937 cell model (result in words) [1]: antiviral effects; IC50 ([1]; read-out: IC50 NA): 0.58 µM; CC50 (U937 cells): > 100 µM
15 | C=CC(=O)N1CCC[C@@H](n2nc(-c3ccc(Oc4ccccc4)cc3)c3c(N)ncnc32)C1 [Ibrutinib, ibrutinib] | – | – | –^h (key: –: lower than 50% inhibition or not effective) | improve the survival rate and pathology | +^i | 26.5 µM | – | IC50 (CCL2; U-937, read-out: IC50 CCL2): 0.62 µM; reported protection of mice from lethal influenza infection ([2]; in vivo): protect mice from lethal influenza infection; IC50 (CXCL10): 0.96 µM
